From ChEMBL document CHEMBL4393677, “Comparative analysis of pyrimidine substituted aminoacyl-sulfamoyl nucleosides as potential inhibitors targeting class I aminoacyl-tRNA synthetases” (Eur J Med Chem, 2019) come the findings set out here.

Data set [1] addresses Isoleucine--tRNA ligase (Escherichia coli K-12) (UniProt P00956). As to the kind of experiment: Inhibition of ileRS in Escherichia coli BL21 (DE3) pLysS S30 extract over expressing SUMO incubated for 5 to 60 mins in presence of 14C-labeled isoleucine and acetyl-CoA by liquid scintillation counting method.
Data set [2] concerns the target T1, Tyrosine--tRNA ligase (Escherichia coli (strain K12)) (UniProt P0AGJ9).
T1 sequence (whole entry): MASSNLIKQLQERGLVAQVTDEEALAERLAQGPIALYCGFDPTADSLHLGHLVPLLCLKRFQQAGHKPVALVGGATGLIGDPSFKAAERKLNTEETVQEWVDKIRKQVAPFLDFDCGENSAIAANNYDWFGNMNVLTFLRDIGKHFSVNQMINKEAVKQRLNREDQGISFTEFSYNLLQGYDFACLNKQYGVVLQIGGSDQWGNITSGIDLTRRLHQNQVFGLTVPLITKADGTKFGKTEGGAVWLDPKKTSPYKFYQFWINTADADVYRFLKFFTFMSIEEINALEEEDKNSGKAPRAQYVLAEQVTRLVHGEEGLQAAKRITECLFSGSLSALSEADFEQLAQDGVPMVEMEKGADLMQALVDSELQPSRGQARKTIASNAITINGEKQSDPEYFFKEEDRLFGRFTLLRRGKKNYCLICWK
Description: Inhibition of tyrRS in Escherichia coli BL21 (DE3) pLysS S30 extract over expressing SUMO incubated for 5 to 60 mins in presence of 14C-labeled tyrosine by liquid scintillation counting method.

In data set [3] the target is T1, Tyrosine--tRNA ligase (Escherichia coli (strain K12)). Description: Inhibition of tyrRS in Escherichia coli BL21 (DE3) pLysS S30 extract over expressing RimI incubated for 5 to 60 mins in presence of 14C-labeled tyrosine by liquid scintillation counting method.
In data set [4] the target is Isoleucine--tRNA ligase (Escherichia coli K-12) (UniProt P00956). Description: Inhibition of ileRS in Escherichia coli BL21 (DE3) pLysS S30 extract over expressing RimL incubated for 5 to 60 mins in presence of 14C-labeled isoleucine and acetyl-CoA by liquid scintillation counting method.
Sequence of Isoleucine--tRNA ligase (Escherichia coli K-12) (P00956 whole entry): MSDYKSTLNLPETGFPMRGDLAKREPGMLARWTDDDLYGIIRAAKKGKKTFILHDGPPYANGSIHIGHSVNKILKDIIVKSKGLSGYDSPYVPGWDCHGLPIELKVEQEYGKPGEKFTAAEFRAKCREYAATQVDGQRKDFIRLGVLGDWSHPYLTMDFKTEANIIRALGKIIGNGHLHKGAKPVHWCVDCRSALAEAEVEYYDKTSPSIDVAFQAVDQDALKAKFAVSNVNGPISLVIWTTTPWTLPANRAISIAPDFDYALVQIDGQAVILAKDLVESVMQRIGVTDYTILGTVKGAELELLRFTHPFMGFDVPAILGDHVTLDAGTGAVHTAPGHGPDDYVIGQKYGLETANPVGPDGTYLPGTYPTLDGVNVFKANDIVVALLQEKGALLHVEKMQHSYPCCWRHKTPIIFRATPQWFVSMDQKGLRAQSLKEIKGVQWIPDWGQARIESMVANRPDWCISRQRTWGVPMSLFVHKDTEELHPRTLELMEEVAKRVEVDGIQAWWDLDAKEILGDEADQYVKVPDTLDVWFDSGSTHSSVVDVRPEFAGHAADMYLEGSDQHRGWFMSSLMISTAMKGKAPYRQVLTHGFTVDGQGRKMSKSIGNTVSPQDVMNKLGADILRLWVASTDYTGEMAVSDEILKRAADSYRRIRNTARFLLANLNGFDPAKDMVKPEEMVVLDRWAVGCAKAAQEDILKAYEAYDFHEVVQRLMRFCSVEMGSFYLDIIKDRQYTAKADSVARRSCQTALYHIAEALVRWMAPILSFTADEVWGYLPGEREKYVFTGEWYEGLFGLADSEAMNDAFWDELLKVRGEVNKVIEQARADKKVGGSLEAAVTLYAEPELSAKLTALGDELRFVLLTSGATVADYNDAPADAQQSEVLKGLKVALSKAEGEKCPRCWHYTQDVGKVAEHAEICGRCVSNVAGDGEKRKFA
Another data set deals with Leucine--tRNA ligase (Escherichia coli (strain K12), UniProt P07813). Description: Inhibition of purified Escherichia coli BL21 (DE3) leuRS incubated for 10 mins in presence of 14C-labeled leucine by radiolabel transfer assay. To be noted: read-out: Ki(app).
Sequence of Leucine--tRNA ligase (P07813 whole entry): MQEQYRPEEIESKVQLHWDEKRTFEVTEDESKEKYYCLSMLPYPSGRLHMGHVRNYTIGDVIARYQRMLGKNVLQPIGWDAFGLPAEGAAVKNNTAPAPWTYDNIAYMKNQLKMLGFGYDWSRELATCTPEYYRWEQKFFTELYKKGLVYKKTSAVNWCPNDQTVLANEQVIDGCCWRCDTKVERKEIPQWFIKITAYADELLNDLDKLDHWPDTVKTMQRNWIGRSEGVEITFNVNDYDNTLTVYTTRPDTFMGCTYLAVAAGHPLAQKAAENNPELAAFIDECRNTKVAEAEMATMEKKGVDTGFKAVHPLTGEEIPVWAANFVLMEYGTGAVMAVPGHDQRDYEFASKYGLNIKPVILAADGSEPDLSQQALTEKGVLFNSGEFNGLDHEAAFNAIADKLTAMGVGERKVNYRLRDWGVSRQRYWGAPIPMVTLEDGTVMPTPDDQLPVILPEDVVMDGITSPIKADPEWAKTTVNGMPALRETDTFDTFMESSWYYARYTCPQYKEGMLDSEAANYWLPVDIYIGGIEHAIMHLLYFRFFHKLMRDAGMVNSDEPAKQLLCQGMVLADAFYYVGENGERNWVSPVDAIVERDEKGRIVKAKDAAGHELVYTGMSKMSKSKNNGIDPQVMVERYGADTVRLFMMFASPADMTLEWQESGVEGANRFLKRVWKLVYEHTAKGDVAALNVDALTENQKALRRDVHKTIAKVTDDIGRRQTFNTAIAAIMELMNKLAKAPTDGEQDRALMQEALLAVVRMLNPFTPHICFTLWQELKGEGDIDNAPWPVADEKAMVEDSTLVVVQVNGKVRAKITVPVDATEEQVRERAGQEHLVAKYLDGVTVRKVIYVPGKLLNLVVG
Data set [5] deals with Isoleucine--tRNA ligase (Escherichia coli K-12) (UniProt P00956). Description: Inhibition of ileRS in Escherichia coli BL21 (DE3) pLysS S30 extract over expressing RimI incubated for 5 to 60 mins in presence of 14C-labeled isoleucine and acetyl-CoA by liquid scintillation counting method.
In data set [6] the target is T1, Tyrosine--tRNA ligase (Escherichia coli (strain K12)). As to the kind of experiment: Inhibition of tyrRS in Escherichia coli BL21 (DE3) pLysS S30 extract over expressing YhhY incubated for 5 to 60 mins in presence of 14C-labeled tyrosine by liquid scintillation counting method.
Data set [7] has the same target. As to the kind of experiment: Inhibition of tyrRS in Escherichia coli BL21 (DE3) pLysS S30 extract over expressing RimL incubated for 5 to 60 mins in presence of 14C-labeled tyrosine by liquid scintillation counting method relative to control.
Data set [8] shares this target. Description: Inhibition of tyrRS in Escherichia coli NCIB 8743 S30 extract assessed as aminoacylation at 250 nM incubated for 5 mins in presence of 14C-labeled tyrosine by liquid scintillation counting method relative to control. On the set-up: scale not given: the % may be the effect or the level left. The essentials:
(§1)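 S30 extract from cells grown in LB at 37 °C to OD600 1.2, sonicated, twice clarified; diluted 10-fold. Inhibitor (5 µM stock) preincubated 5 min with extract, then aminoacylation at 37 °C with 30 mM Tris pH 8.0, 1 mM DTT, 5 g/L tRNA, 3 mM ATP, 30 mM KCl, 8 mM MgCl₂, ¹⁴C-Ile 15 µM or ¹⁴C-Tyr 9.66 µM; quenched at 1 min, TCA filters counted. Activity relative to no-inhibitor extract; mean of three.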

A further data set has as its target T2, Tyrosine--tRNA ligase (Escherichia coli (strain K12), UniProt P0AGJ9).
T2 sequence (P0AGJ9 whole entry): T1 sequence (whole entry)
As to the kind of experiment: Inhibition of purified Escherichia coli BL21 (DE3) tyrRS incubated for 10 mins in presence of 14C-labeled tyrosine by radiolabel transfer assay. Particulars: read-out: Ki(app).

In data set [9] the target is Isoleucine--tRNA ligase (Escherichia coli K-12) (UniProt P00956). As to the kind of experiment: Inhibition of ileRS in Escherichia coli BL21 (DE3) pLysS S30 extract over expressing YhhY incubated for 5 mins in presence of 14C-labeled isoleucine and acetyl-CoA by liquid scintillation counting method.
Data set [10] addresses Leucine--tRNA ligase (Escherichia coli (strain K12)) (UniProt P07813). Description: Inhibition of leuRS in Escherichia coli BL21 (DE3) pLysS S30 extract over expressing YhhY incubated for 60 mins in presence of 14C-labeled leucine by liquid scintillation counting method.
Data set [11] in a line: Stability of compound in Escherichia coli NCIB 8743 S30 extract assessed as compound degradation incubated for 1 hr n presence of 14C-labeled isoleucine and acetyl-CoA by liquid scintillation counting method. It is filed as ADME, subcellular. A digest of the protocol: (§2)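 Inhibitor (5 μM stock) incubated at 37 °C up to 48 h with S30 extract (1:3), or with extract plus acetyl-CoA (10 mM stock) (1:1:3). Aliquots at set times added to aminoacylation mix (30 mM Tris pH 8.0, 1 mM DTT, tRNA, 3 mM ATP, 30 mM KCl, 8 mM MgCl₂, 10 μM ¹⁴C-isoleucine) at 37 °C; quenched after 1 min, ileRS activity by scintillation counting.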

Data set [12] is described as follows: Stability of compound in Escherichia coli NCIB 8743 S30 extract assessed as compound degradation at 0.25 uM in presence of 14C-labeled isoleucine and acetyl-CoA by liquid scintillation counting method. In kind it is ADME, subcellular. A digest of the protocol:
as §2

Data set [13] addresses Isoleucine--tRNA ligase (Escherichia coli K-12) (UniProt P00956). As to the kind of experiment: Inhibition of ileRS in Escherichia coli NCIB 8743 S30 extract assessed as aminoacylation at 250 nM incubated for 5 mins in presence of 14C-labeled isoleucine by liquid scintillation counting method relative to control. Also on record: scale not given: the % may be the effect or the level left. A digest of the protocol:
as §1

The target is the same in data set [14]. As to the kind of experiment: Inhibition of ileRS in Escherichia coli BL21 (DE3) pLysS S30 extract over expressing YhhY incubated for 60 mins in presence of 14C-labeled isoleucine and acetyl-CoA by liquid scintillation counting method.
In data set [15] the target is Leucine--tRNA ligase (Escherichia coli (strain K12)) (UniProt P07813). Description: Inhibition of leuRS in Escherichia coli BL21 (DE3) pLysS S30 extract over expressing YhhY incubated for 5 mins in presence of 14C-labeled leucine by liquid scintillation counting method.
Sequence of Leucine--tRNA ligase (Escherichia coli (strain K12)) (P07813 whole entry): as above
Data set [16] is described as follows: Stability of compound in Escherichia coli BL21 (DE3) pLysS S30 extract assessed as compound degradation at 0.25 uM in presence of 14C-labeled isoleucine and acetyl-CoA by liquid scintillation counting method. In kind it is ADME, subcellular.
A short description of data set [17]: Stability of compound in Escherichia coli NCIB 8743 S30 extract assessed as compound degradation incubated for 48 hr in presence of 14C-labeled isoleucine and acetyl-CoA by liquid scintillation counting method. It is filed as ADME, subcellular. The essentials:
as §2

In another data set the target is Isoleucine--tRNA ligase (Escherichia coli K-12, UniProt P00956). Description: Inhibition of purified Escherichia coli BL21 (DE3) ileRS incubated for 10 mins in presence of 14C-labeled isoleucine by radiolabel transfer assay. To be noted: read-out: Ki(app).
Sequence of Isoleucine--tRNA ligase (P00956 whole entry): as the sequence (P00956 whole entry) above

Active and inactive are the calls of the source. The rule behind the calls is not given here.

Consider `CC(C)C[C@H](N)C(=O)NS(=O)(=O)OC[C@H]1O[C@@H](n2ccc(N)nc2=O)[C@H](O)[C@@H]1O`, for which the inhibition result in data set [1], in [2], in [3] and in data set [5] was “Active” in each case. The inhibition result in data set [4] is “inactive”. Further, the Ki at Leucine--tRNA ligase was 9.8 nM.
Regarding `CC(C)C[C@H](N)C(=O)NS(=O)(=O)OC[C@H]1O[C@@H](n2cnc3c(N)ncnc32)[C@H](O)[C@@H]1O`, the inhibition entry in [1], in data set [2], in data set [3] and in data set [5] was “Active” throughout. Moreover, in data set [4], the inhibition result is “inactive”.
Consider `CC(C)C[C@H](N)C(=O)NS(=O)(=O)OC[C@H]1O[C@@H](n2ccc(=O)[nH]c2=O)[C@H](O)[C@@H]1O`, for which the inhibition entry in data set [1], in data set [2], in data set [3] and in [5] was “Active” each time. Moreover, the inhibition result in data set [4] was “inactive”. Besides, the Ki at Leucine--tRNA ligase is 20.8 nM.
As to `N[C@@H](Cc1ccc(O)cc1)C(=O)NS(=O)(=O)OC[C@H]1O[C@@H](n2ccc(=O)[nH]c2=O)[C@H](O)[C@@H]1O`, the inhibition result in data set [6], in data set [1], in data set [2], in data set [3], in data set [7] and in data set [5] was “Active” in each case. In addition, in data set [8], the Activity was in the range of 37 to 62%. Also, the Ki on Tyrosine--tRNA ligase was 43.4 nM.
As for `Nc1ccn([C@@H]2O[C@H](COS(=O)(=O)NC(=O)[C@@H](N)Cc3ccc(O)cc3)[C@@H](O)[C@H]2O)c(=O)n1`, the inhibition entry in data set [6] is “inactive”. Also, the inhibition entry in [1], in data set [2], in [3] and in data set [5] was “Active” in each case. Besides, the result in data set [8] was inactive. The Ki on Tyrosine--tRNA ligase is 1480 nM.
Take `CC[C@H](C)[C@H](N)C(=O)NS(=O)(=O)OC[C@H]1O[C@@H](n2cnc3c(N)ncnc32)[C@H](O)[C@@H]1O`: the inhibition entry in data set [9], in [1], in data set [2], in data set [10], in [3] and in [5] was “Active” each time. The inhibition entry in data set [15] is “Active”. The Stability result in data set [11], in [12], in data set [16] and in [17] was “Stable” in each case. The inhibition result in [4] and in data set [14] was “inactive” each time. Further, in data set [13], the Activity was 0.05 to 1.8%.
For the molecule `CC(C)C[C@H](N)C(=O)NS(=O)(=O)OC[C@H]1O[C@@H](n2ccc(=O)n(C)c2=O)[C@H](O)[C@@H]1O`, the Ki at Leucine--tRNA ligase worked out at 29.5 nM.
On to `CC[C@H](C)[C@H](N)C(=O)NS(=O)(=O)OC[C@H]1O[C@@H](n2ccc(=O)n(C)c2=O)[C@H](O)[C@@H]1O`, for which the Stability entry in [11] and in data set [17] was “Stable” throughout. In addition, the Ki on Isoleucine--tRNA ligase was found to be 1040 nM. For the same molecule, the Activity in data set [13] is 17 to 34%.
As to `Cn1c(=O)ccn([C@@H]2O[C@H](COS(=O)(=O)NC(=O)[C@@H](N)Cc3ccc(O)cc3)[C@@H](O)[C@H]2O)c1=O`, the Activity in data set [8] lay within 37 to 62%. In addition, at Tyrosine--tRNA ligase, the Ki was found to be 149 nM.
Turning to `Nc1ncnc2c1ncn2[C@@H]1O[C@H](COS(=O)(=O)NC(=O)[C@@H](N)Cc2ccc(O)cc2)[C@@H](O)[C@H]1O`, the inhibition entry in [6], in [1], in data set [2], in [3], in [7] and in [5] was “Active” throughout. The Activity in [8] fell in the range of 0.05 to 1.8%.
`CC[C@H](C)[C@H](N)C(=O)NS(=O)(=O)OC[C@H]1O[C@@H](n2ccc(N)nc2=O)[C@H](O)[C@@H]1O`: the inhibition result in [9], in data set [1], in data set [2], in data set [3], in data set [5] and in data set [15] was “Active” each time. Also, the inhibition entry in data set [10], in data set [4] and in data set [14] was “inactive” throughout. Besides, the Stability entry in [11] and in data set [17] was “Stable” in each case. Further, the Ki on Isoleucine--tRNA ligase came to 17.2 nM. Also, the Activity in data set [13] fell in the range of 5 to 14%.
Turning to `CC[C@H](C)[C@H](N)C(=O)NS(=O)(=O)OC[C@H]1O[C@@H](n2ccc(=O)[nH]c2=O)[C@H](O)[C@@H]1O`, the inhibition entry in [9], in data set [1], in data set [2], in data set [3], in data set [5] and in data set [15] was “Active” throughout. Also, the inhibition entry in data set [10], in [4] and in data set [14] was “inactive” each time. Besides, the Stability entry in data set [11], in [12], in data set [16] and in [17] was “Stable” in each case. In addition, the Ki at Isoleucine--tRNA ligase was 55 nM. The Activity in [13] was 5 to 14%.
